Screening data as filed in PubChem BioAssay.
MC4R antag cAMP = antagonists of human melanocortin 4 receptor (MC4R); AID 540295; MC4R-expressing cells, MTII-stimulated cAMP, LANCE TR-FRET; 0.48% of 360,000 active; inhibition, % at 6.5 µM;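 active = inhibition above its plate's cutoff, the mean of tested wells on that plate plus 3 SD, cut at about 29% in these data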;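 also: 0% = Melanotan II alone and 100% = Melanotan II plus saturating MCL0020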
Target sequence (P32245 whole entry, looked up): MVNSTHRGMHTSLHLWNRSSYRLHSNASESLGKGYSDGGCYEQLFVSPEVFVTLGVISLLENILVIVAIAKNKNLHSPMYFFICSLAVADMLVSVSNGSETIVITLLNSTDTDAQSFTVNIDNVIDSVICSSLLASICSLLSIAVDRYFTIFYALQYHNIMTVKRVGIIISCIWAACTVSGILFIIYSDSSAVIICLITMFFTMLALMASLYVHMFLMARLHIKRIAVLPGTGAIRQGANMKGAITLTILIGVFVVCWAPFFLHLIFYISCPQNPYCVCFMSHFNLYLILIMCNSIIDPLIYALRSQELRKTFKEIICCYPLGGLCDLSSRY
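Assay system: human MC4R-expressing U2OS cells; reagent: Melanotan II stimulation of cells; dosing: 6.5 µM single dose; timing: compound 30 min, challenge 1 h, detection 1 h; signal: TR-FRET cAMP assay; replicates: one well per compound, no replicates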
TAAR1 ag = agonists of human TAAR1 | Q96RJ0 | 0.99% of 360,000 active | activation, % at 3 µM | CHO RD-HGA16 TAAR1, Fluo-8 calcium fluorescence; vehicle wells 0%, saturating PEA agonist 100%;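 active = activation above the mean activation of all test compounds in the run plus 3 SD, cut at about 38% in these data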
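Signal – calcium-sensitive Fluo-8 signal, excitation 470-495, emission 515-575 nm · System – RD-HGA16 (CHO) cells co-expressing Gα16 and hTAAR1 · Incubation – 17-24 h seeding, 75 min 37 °C dye, 30 min RT · Compound dosing – 3 µM single concentration · Repeats – no replicates (n 1)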
Beta2AR agonist = agonists of human beta-2 adrenergic receptor inducing internalization; P07550; Am2.2-beta2AR cells, FAP receptor internalization, flow cytometry; response, % (no concentration beside the values); 0.43% of 340,000 active;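 active = response above a set limit, near 3 SD of response in nonfluorescent compounds, cut at about 42% in these data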
Target sequence (P07550 whole entry, looked up): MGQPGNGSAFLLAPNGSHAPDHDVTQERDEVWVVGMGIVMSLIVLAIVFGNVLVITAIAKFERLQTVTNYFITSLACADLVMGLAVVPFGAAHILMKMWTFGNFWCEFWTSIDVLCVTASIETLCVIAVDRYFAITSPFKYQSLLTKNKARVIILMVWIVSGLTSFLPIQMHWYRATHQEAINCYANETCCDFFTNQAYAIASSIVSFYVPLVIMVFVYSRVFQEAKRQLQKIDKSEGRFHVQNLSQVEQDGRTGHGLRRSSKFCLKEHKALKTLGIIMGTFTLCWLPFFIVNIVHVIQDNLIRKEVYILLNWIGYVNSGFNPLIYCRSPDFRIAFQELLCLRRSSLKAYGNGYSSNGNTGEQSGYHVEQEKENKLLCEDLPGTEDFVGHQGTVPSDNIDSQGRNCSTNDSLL
TAAR1 antag = human TAAR1 antagonism; CHO RD-HGA16 TAAR1, Fluo-8 calcium fluorescence, antagonist; inhibition, % at 3 µM; 1.5% of 360,000 active;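 active = inhibition above a per-plate cutoff, the mean inhibition of test compounds on that plate plus 3 SD, cut at about 49% in these data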;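 also: 0% = DMSO plus EC80 beta-PEA response and 100% = DMSO alone without agonist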
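System: CHO RD-HGA16 cells bearing hTAAR1. Reagent: EC80 β-phenethylamine stimulus. Schedule: seeding 17-24 h prior, 75-min 37 °C, 30-min RT dye loading. Signal: Fluo-8 intracellular calcium dye fluorescence, real-time kinetic reads. Read-out: % inhibition from peak post-agonist over basal fluorescence ratio. Benchmarks: vehicle wells and EC80 agonist wells. Replicates: n of 1.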
m5-HT2A agonist = agonists of mouse serotonin 5-HT2A receptor (HTR2A); 0.66% of 360,000 active; P35363; CHO-K1 mHTR2A beta-arrestin complementation, luminescence; percent of 30 µM serotonin response; activation, % at 7.6 µM;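 active = activation above a run cutoff, the mean activation of all tested compounds plus 3 SD, cut at about 14% in these data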;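 also: 0% = plate median of compound wells and 100% = 30 µM serotonin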
MC4R ag barr = activates human MC4R beta-arrestin recruitment; P32245; U2OS MC4R beta-arrestin complementation, luminescence; percent of melanotan II response, DMSO zero; activation, % at 8.9 µM; 0.98% of 360,000 active;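 active = activation above a per-plate cutoff, the mean activation of sample wells on that plate plus 3 SD, cut at about 8% in these data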
TAAR1 nonsel count = nonselective antagonism, TAAR1 counter-screen; counterscreen cell line, calcium fluorescence, antagonist mode; AID 651780; shares compounds with TAAR1 antag; 77% of 2,400 active; inhibition, % at 3 µM; in the data active = inhibition above about 22%;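 also: CHO-Ga16 host cells stimulated with ATP at an EC80 level; 0% = agonist EC80 plus vehicle and 100% = vehicle without agonist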
TAAR1 antag conf = human TAAR1 antagonism, confirmed | shares compounds with TAAR1 antag | TAAR1-expressing cells, fluorescence antagonist read-out | inhibition, % at 3 µM | 40% of 2,400 active; in the data active = inhibition above about 49%;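 also: CHO-Ga16 host cells challenged with agonist PEA near its EC80; 0% = agonist at EC80 plus vehicle and 100% = vehicle with no agonist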
Ga16 ag counter = nonselective Ga16 agonist in TAAR1 antagonist counter-screen | shares compounds with TAAR1 antag | Ga16-expressing cells, calcium fluorescence, agonist counterscreen | activation, % at 3 µM | 18% of 2,400 active; in the data active = activation above about 12%;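 also: 0% = vehicle wells and 100% = saturating stimulus response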
TAAR1 ag count = TAAR1 agonism, antagonist counter-screen. 2% of 2,400 active. hTAAR1 cell line, fluorescence activation, agonist mode. AID 651955. shares compounds with TAAR1 antag. activation, % at 3 µM; in the data active = activation above about 37%;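 also: CHO cells stably expressing TAAR1 with calcium dye readout; 0% = DMSO vehicle and 100% = full agonist response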
Starred values were filed as active, the others as inactive; x = no result shown. Only some compounds are listed: those with a hit (about 4.3% of all), similar ones and a draw of the others.

SMILES | MC4R antag cAMP | TAAR1 ag | Beta2AR agonist | TAAR1 antag | m5-HT2A agonist | MC4R ag barr | TAAR1 nonsel count | TAAR1 antag conf | Ga16 ag counter | TAAR1 ag count
CCc1[nH]nc2c1C1(CCN(C(=O)OCc3ccccc3)CC1)C(C#N)=C(N)O2 | -24 | 33 | 5 | 63* | -1 | -4 | 34* | 57* | 16* | 30
Cc1ccc(-n2sc3ccccc3c2=O)cc1 | 2 | 26 | 2 | -1 | 6 | 0 | x | x | x | x
COC(=O)C1=C(C)N(C)C(=NCc2cccc(C(F)(F)F)c2)NC1c1cccc(Cl)c1 (configuration not stated) | x | 19 | x | 24 | x | x | x | x | x | x
CC(=O)c1cccc(NC(=O)c2ccc(N(Cc3ccccc3C)S(C)(=O)=O)cc2)c1 | 13 | 20 | 13 | 57* | 4 | 1 | 37* | 50* | 12* | 11
O=C(CSc1nc(-c2ccccc2)nc2ccc(F)cc12)Nc1cccc(C(=O)O)c1 | 10 | 22 | 11 | 63* | -1 | 3 | 31* | 49* | 7 | 13
COc1ccc(NC(=O)CS(=O)CC(=O)Nc2ccc(NC(C)=O)cc2)cc1 (configuration not stated) | -2 | 2 | 9 | -5 | 8 | -1 | x | x | x | x
COC(=O)C1=C(C)N(Cc2ccc(C(F)(F)F)cc2)C(=NCc2ccccc2)NC1c1ccc(C(F)(F)F)cc1 (configuration not stated) | x | 23 | x | 55* | x | x | 41* | 33 | 21* | 44*
COC(=O)[C@]12C[C@H](CC(=O)NCc3cccc(C(F)(F)F)c3)C(=O)N(CCC3=CCCCC3)C1=C[C@H](COCc1ccccc1)O[C@@H]2C | x | 0 | x | -21 | x | x | x | x | x | x
CCOc1ccc(NC(=O)CN(C)C(=O)c2cn(-c3ccc(F)cc3)nc2-c2cccc(OC)c2)cc1OCC | 13 | 8 | 3 | 70* | -1 | -2 | 33* | 38 | 6 | 1
COc1cc2ccc(C(C)=NNC(N)=S)cc2cc1OC | -7 | 2 | x | -12 | 6 | -1 | x | x | x | x
O=C(O)c1cccc2c1C(=O)c1ccccc1-2 | -2 | 1 | 2 | -19 | -2 | -1 | x | x | x | x
CCOC(=O)CCCSc1nnc(CCCCCN2C(=O)c3cccc4cccc(c34)C2=O)o1 | 11 | 6 | -5 | 58* | 4 | -1 | 37* | 48 | 8 | 4
Cc1cc([N+](=O)[O-])nn1Cc1noc(C(=O)NCc2ccc3c(c2)OCO3)n1 | 16 | 9 | -3 | 2 | 2 | -1 | x | x | x | x
CC(C)(C)c1ccc2c(c1)OC(C(=O)N/N=C\c1ccncc1)CO2 (configuration not stated) | 2 | 30 | 3 | 26 | -6 | -3 | x | x | x | x
CCOC(=O)C1CCCN(C(=O)c2cc(S(=O)(=O)N3CCCCC3)c[nH]2)C1 (configuration not stated) | -5 | 4 | 2 | 10 | 5 | -1 | x | x | x | x
Cc1sc2ncnc(N3CCC(C(=O)NNC(=O)COc4ccccc4F)CC3)c2c1C | 2 | 17 | 11 | 65* | -4 | -2 | 31* | 47 | 10 | 27
CCN(CC(=O)NCc1ccc(Cl)cc1)S(=O)(=O)c1ccc(NC(C)=O)cc1 | 6 | 19 | 7 | 78* | -1 | 0 | 21 | 47 | 9 | 11
Cc1cccc(CN2C(=O)[C@H]3Cc4c([nH]c5ccccc45)C(C)(C)N3C2=O)c1 | 21 | 10 | 20 | 60* | -3 | 1 | 24* | 26 | 2 | 2
Cc1ccc(CNS(=O)(=O)CCNC(=O)c2ccc3c(c2)OCO3)cc1 | -6 | 0 | 1 | -18 | 5 | 0 | x | x | x | x
COc1ccc(-c2cc(C(=O)Nc3cccc(S(=O)(=O)NCc4ccco4)c3)c3ccccc3n2)cc1OC | 16 | 15 | 10 | 75* | 7 | -1 | 37* | 57* | 9 | 7
CC(C)C[C@H](CO)N(Cc1ccccc1)S(=O)(=O)N(Cc1ccccc1)[C@@H](CO)CC(C)C | 21 | 11 | 25 | 78* | 9 | -1 | 34* | 55* | 9 | 10
COc1ccc(CC(=O)OCC(=O)Nc2c(C)n(C)n(-c3ccccc3)c2=O)cc1OC | 5 | 1 | -8 | 3 | 12 | -2 | x | x | x | x
COc1cccc(COc2ccc3c(C)cc(=O)oc3c2)c1 | 0 | 6 | -1 | 0 | -2 | 0 | x | x | x | x
Cc1ccsc1C(=O)OCC(=O)c1ccc(OC(F)F)cc1 | 6 | 8 | 0 | -30 | -2 | -1 | x | x | x | x
O=C(Nc1cccc(S(=O)(=O)NC2=NCCCCC2)c1)c1cc(-c2ccccc2)nc2ccccc12 | -1 | 19 | 16 | 63* | 0 | -3 | 28* | 50* | 10 | 6
SMILES | MC4R antag cAMP | TAAR1 ag | Beta2AR agonist | TAAR1 antag | m5-HT2A agonist | MC4R ag barr | TAAR1 nonsel count | TAAR1 antag conf | Ga16 ag counter | TAAR1 ag count
COc1cccc(N2CCN(CC(=O)Nc3ccccc3C(=O)NCc3ccccc3)CC2)c1 | 1 | 29 | 17 | 66* | -8 | -2 | 24* | 56* | 8 | 15
CCc1ccc(C(C(=O)NCc2ccc(OC)cc2)N(CCOC)C(=O)Cc2cccs2)cc1 (configuration not stated) | -2 | 19 | -3 | 73* | -1 | 1 | 29* | 53* | 9 | 8
COc1ccc(-c2cc(C(=O)N(C)Cc3ccccc3F)c3ccccc3n2)cc1OC | 0 | 9 | 11 | 78* | 5 | -1 | 28* | 44 | 7 | 5
Cc1ccc(CSCCNC(=O)/C=C/c2ccccc2Cl)cc1 | 3 | 10 | 5 | 52* | 0 | -1 | 25* | 27 | 3 | 6
Cc1ccc(C)c(NC(=O)COC(=O)CNC(=O)C2CCCCC2)c1 | 9 | -2 | -4 | 3 | -1 | 0 | x | x | x | x
COc1ccc(-c2csc(N3CCN(c4cc5c(cc4Cl)nc(-c4ccncc4)n5CCOCCO)CC3)n2)cc1 | 14 | 13 | 7 | 50* | -6 | 0 | 34* | 33 | 8 | 0
Cc1sc2ncnc(N3CCC(C(=O)NNC(=O)COc4ccc(Cl)cc4)CC3)c2c1C | 8 | 23 | 12 | 70* | 12 | -4 | 38* | 42 | 12* | 27
